≈ marks a conversion by molar mass, not a printed value.
Assays:
[1] = biological target: T1, Peroxisome proliferator-activated receptor alpha (Homo sapiens, UniProt Q07869); test: Antagonist activity at human PPAR-alpha assessed as inhibition of GW7647-induced effect after overnight incubation by cell-based luciferase reporter gene assay
T1 sequence (Q07869 whole entry): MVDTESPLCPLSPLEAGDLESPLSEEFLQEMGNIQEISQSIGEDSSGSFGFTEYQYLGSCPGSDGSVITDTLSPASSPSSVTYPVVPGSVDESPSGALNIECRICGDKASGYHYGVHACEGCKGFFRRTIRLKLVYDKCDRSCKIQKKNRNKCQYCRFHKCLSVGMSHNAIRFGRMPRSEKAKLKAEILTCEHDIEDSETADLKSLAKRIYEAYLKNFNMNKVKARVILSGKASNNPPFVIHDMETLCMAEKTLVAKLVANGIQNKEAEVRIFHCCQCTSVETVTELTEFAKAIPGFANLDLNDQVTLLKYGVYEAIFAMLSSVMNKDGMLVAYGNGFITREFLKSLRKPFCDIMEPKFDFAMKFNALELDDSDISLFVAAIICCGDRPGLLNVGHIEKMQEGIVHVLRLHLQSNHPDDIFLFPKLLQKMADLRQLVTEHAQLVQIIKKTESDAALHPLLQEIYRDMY

[2] = Metabolic stability in mouse plasma assessed as compound remaining at 1 uM after 30 mins by LC-MS/MS analysis; assay type: ADME, cell-free; settings: read-out: Stability
Procedure, shortened: (§1)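 A 30 mM DMSO stock was diluted to 100 µM in acetonitrile, then spiked into thawed mouse plasma (1 µM final) and incubated at 37 °C. Aliquots were precipitated in acetonitrile containing buspirone, shaken 5 min and centrifuged at 4000g for 10 min. Supernatant was analysed by LC-MS/MS. Percent remaining = concentration at each time / t0 concentration × 100; mean of at least three experiments.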

[3] = Metabolic stability in mouse plasma assessed as compound remaining at 1 uM after 60 mins by LC-MS/MS analysis; assay type: ADME, cell-free; settings: read-out: Stability; procedure, shortened: as §1
[4] = tested on: Plasma; test: (§2) Metabolic stability in mouse plasma assessed as compound remaining at 1 uM after 24 hrs by LC-MS/MS analysis; assay type: ADME, cell-free; settings: 24 h, 1 µM; procedure, shortened: as §1
[5] = Solubility of the compound in aqueous buffer at pH 7.4 after 24 hrs by LC-MS/MS analysis; assay type: physicochemical
Procedure, shortened: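 Compound from a 10 mM DMSO stock was added to pH 7.4 buffer, vortexed 2 min, then shaken on an orbital shaker for 24 h at room temperature. Samples were then vacuum-filtered through a polycarbonate membrane before measurement.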

[6] = as §2; assay type: ADME, cell-free; settings: read-out: Stability; procedure, shortened: as §1
[7] = biological target: T1, Peroxisome proliferator-activated receptor alpha; test: Agonist activity at human PPAR-alpha

| Compound | IC50 [1] [nM] | remaining at 0.5 h, 1 µM [2] [%] | remaining at 1 h, 1 µM [3] [%] | Stability [4] [%] | solubility at 24 h [5] [µM] | remaining at 24 h, 1 µM [6] [%] | EC50 [7] [nM] |
| --- | --- | --- | --- | --- | --- | --- | --- |
| CCn1c(CCCc2ccc(OC(C)(C)C(=O)NS(=O)(=O)C3CCCCC3)cc2)nn(Cc2ccc(C(C)(C)C)cc2)c1=O | 3 | 60.5 | 43.6 | – | – | – | – |
| CCn1c(CCCc2ccc(OC(C)(C)C(=O)NS(=O)(=O)C3CC3)cc2)nn(Cc2ccc(C(C)(C)C)cc2)c1=O | 6.6 | 1.7 | 0.1 | – | – | – | – |
| CCn1c(CCCc2ccc(CC(C)(C)C(=O)NS(=O)(=O)c3ccccc3)cc2)nn(Cc2ccc(C(C)(C)C)cc2)c1=O | 60 | 80 | 62.3 | – | – | – | – |
| CCn1c(CCCc2ccc(-c3ccc(NS(=O)(=O)c4ccccc4)cc3)cc2)nn(Cc2ccc(C(C)(C)C)cc2)c1=O | 21 | – | – | 124.7 | 0.018 (≈ 0.011 µg/mL) | – | – |
| CCn1c(CCCc2ccc(OC(C)(C)C(=O)NS(=O)(=O)C3CCCC3)cc2)nn(Cc2ccc(C(C)(C)C)cc2)c1=O | 4.6 | 21 | 7 | – | – | – | – |
| CCn1c(CCCc2ccc(-c3ncc(NS(=O)(=O)c4ccccc4)cn3)cc2)nn(Cc2ccc(C(C)(C)C)cc2)c1=O | 114 | – | – | – | 0.091 (≈ 0.0556 µg/mL) | 119 | – |
| CCn1c(CCCc2ccc(OC(C)(C)C(=O)NS(=O)(=O)c3ccccc3)cc2)nn(Cc2ccc(C(C)(C)C)cc2)c1=O | – | 6.7 | 0.7 | – | – | – | – |
| CCn1c(CCCc2ccc(-c3ccc(NS(=O)(=O)c4ccccc4)nc3)cc2)nn(Cc2ccc(C(C)(C)C)cc2)c1=O | 122 | – | – | 128.7 | 0.014 (≈ 0.00854 µg/mL) | – | – |
| CCn1c(CCCc2ccc(-c3cnc(NS(=O)(=O)c4ccccc4)cn3)cc2)nn(Cc2ccc(C(C)(C)C)cc2)c1=O | 218 | – | – | 131.2 | 4.9 (≈ 2.99 µg/mL) | – | – |
| CCn1c(CCCc2ccc(OC(C)(C)C(=O)NS(=O)(=O)c3ccoc3)cc2)nn(Cc2ccc(C(C)(C)C)cc2)c1=O | 78 | 75.4 | 66.6 | – | – | – | – |
| CCn1c(CCCc2ccc(OC(C)(C)C(=O)NS(=O)(=O)c3ccc(C)cc3)cc2)nn(Cc2ccc(C(C)(C)C)cc2)c1=O | 2.8 | 73.1 | 63.7 | – | – | – | – |
| CCn1c(CCCc2ccc(-c3ccc(NS(=O)(=O)Cc4ccccc4)cc3)cc2)nn(Cc2ccc(C(C)(C)C)cc2)c1=O | 311 | – | – | 133.9 | 0.012 (≈ 0.00747 µg/mL) | – | – |
| CCn1c(CCCc2ccc(OC(C)(C)C(=O)NS(=O)(=O)c3cccnc3)cc2)nn(Cc2ccc(C(C)(C)C)cc2)c1=O | 80 | 82.4 | 75.2 | – | – | 0.2 | – |
| CCn1c(CCCc2ccc(OC(C)(C)C(=O)NS(=O)(=O)c3ccc(C(C)C)cc3)cc2)nn(Cc2ccc(C(C)(C)C)cc2)c1=O | 13 | 89.5 | 81.9 | – | – | 2.7 | – |
| CCn1c(CCCc2ccc(OC(C)(C)C(=O)NS(=O)(=O)C3=CCOC=C3)cc2)nn(Cc2ccc(C(C)(C)C)cc2)c1=O | 42 | 86.9 | 86.5 | – | – | – | – |
| CCn1c(CCCc2ccc(-c3ccc(NS(C)(=O)=O)cn3)cc2)nn(Cc2ccc(C(C)(C)C)cc2)c1=O | 113 | – | – | – | 0.423 (≈ 0.232 µg/mL) | 105 | – |
| C/C(=C/C(=O)c1ccccc1)N[C@@H](Cc1ccc(OCCc2nc(-c3ccccc3)oc2C)cc1)C(=O)O | – | – | – | – | – | – | 240 |
| CCn1c(CCCc2ccc(-c3cccc(NS(=O)(=O)c4ccccc4)c3)cc2)nn(Cc2ccc(C(C)(C)C)cc2)c1=O | 386 | – | – | 136 | 0.037 (≈ 0.0225 µg/mL) | – | – |
| CCn1c(CCCc2ccc(OC(C)(C)C(=O)NS(=O)(=O)c3ccc(C(F)(F)F)cc3)cc2)nn(Cc2ccc(C(C)(C)C)cc2)c1=O | 34 | 103 | 105 | – | – | 53.7 | – |
